The values below come from PMC10730135 (Human Vaccines & Immunotherapeutics, 2023).

Entries after “also recorded” stand apart in the source; their conditions may differ.

In experiment [1] the test system is CD8+T cells. Put plainly: IFN-γ ELISA of DC/CD8+T cell co-culture supernatant. Format: cell-based, human. Particulars: for IFN-γ content in culture medium (ELISA): 12th day of co-cultivation of DCs and CD8+T cells, compared with NP-CTL; for capacity of induced CTLs to produce IFN-γ: ELISA and ELISPOT taken together, compared to other peptides of CT23. (An ELISA detects its analyte on a solid surface through an enzyme-linked reagent.)

For experiment [2], the system named is HLA-A2 molecules on T2 cell surface. Put plainly: T2 cell binding assay. Also on record: species or system human. Particulars: in words. An outline of the steps:
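T2 cells (1 × 10^6/mL) incubated 18 h at 37°C, 5% CO2 with 50 µg/mL peptide in RPMI-1640 plus 3 µg/mL human β2-microglobulin; no-peptide blank included. Washed three times in PBS, stained 30 min with FITC anti-HLA-A2, MFI read by flow cytometry. FI = (MFI peptide − MFI blank)/MFI blank. Classes: FI >1.0 high, 0.5–1.0 medium, <0.5 low.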

For experiment [3], the system named is SKOV3 (HLA-A *0201−, CT23+). Put plainly: Cytotoxicity assay. Particulars: LDH release, effector:target 50:1, 4 h. Format: cell-based, human. An outline of the steps: (§1)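 Effectors: CD8+ T cells from HLA-A2+ donor PBMCs, co-cultured 10:1 with peptide- or protein-loaded DCs. rhIL-2 20 ng/mL from day 2; restimulated days 7 and 12; collected day 15. Targets grown in RPMI-1640/10% FBS. After 4 h, supernatant incubated with LDH substrate 30 min at RT in the dark, then stopped and read at OD490. Killing % = (experimental − effector and target spontaneous release)/(target maximum − target spontaneous release).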
In general terms: LDH leaks from cells whose membrane has failed.

In experiment [4] the test system is U87 (HLA-A *0201+,CT23+). Put plainly: Cytotoxicity assay. Format: cell-based, human. Particulars: LDH release, effector:target 50:1, 4 h; mean±standard deviation; SD. An outline of the steps: as §1
The subject of experiment [5] is OVCAR-3 (HLA-A *0201+, CT23+). Put plainly: Cytotoxicity assay. Format: cell-based, human. Particulars: LDH release, effector:target 50:1, 4 h; mean±standard deviation; SD. An outline of the steps:
as §1

Experiment [6] has as its system T2 cells loaded with peptide P7. Put plainly: Cytotoxicity assay. Format: cell-based, human. Particulars: LDH release, effector:target 50:1, 4 h; mean±standard deviation; SD. The method, boiled down: as §1
Experiment [7] concerns CTLs. Put plainly: IFN-γ ELISPOT of peptide-induced CTLs. Format: cell-based, human. The settings on record: CTLs 1 × 10^5 cells/well, 20 hours; compared to NP-CTL. The method, boiled down:
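CTLs from HLA-A2+ donor CD8+ T cells stimulated with DCs loaded with peptide (50 μg/mL) or recombinant protein (100 μg/mL). Ratio 10:1, rhIL-2 20 ng/mL, restimulation days 7 and 12, harvested day 15. Added to anti-IFN-γ-coated wells with PHA positive and background control wells; 20 h at 37°C, 5% CO2. Biotinylated antibody, streptavidin–enzyme conjugate and substrate added; spots counted by analyzer.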

Experiment [8] has as its system T2 cells without loading peptides. Put plainly: Cytotoxicity assay. Format: cell-based, human. Particulars: LDH release, effector:target 50:1, 4 h. The method, boiled down: as §1

On to QLPHTEALL [P4], for which, in experiment [1], the “IFN-γ content in culture medium (ELISA)” value is recorded as “statistical significance compared with NP-CTL” and the “capacity of induced CTLs to produce IFN-γ” value (“capacity of induced CTLs” for short) is recorded as “stronger capacity to produce IFN-γ”. In addition, in experiment [2], the “binding affinity to HLA-A2 molecules (class by FI)” value (“binding affinity” for short) is “higher binding affinity”.

In the case of ALLTPTWKA [P1], in experiment [1], the “IFN-γ content in culture medium (ELISA)” value is “statistical significance compared with NP-CTL” and the “capacity of induced CTLs” value is recorded as “stronger capacity to produce IFN-γ”. The “binding affinity” value in experiment [2] is listed as “higher binding affinity”.

For the sequence LLASQSLSI [P6], in experiment [1], the “IFN-γ content in culture medium (ELISA)” value is given as “statistical significance compared with NP-CTL” and the “capacity of induced CTLs” value was “stronger capacity to produce IFN-γ”. Further, the “binding affinity” value in experiment [2] is “higher binding affinity”.

As to MIMENIQEL [P5], the “binding affinity” value in experiment [2] was “higher binding affinity”.

For the sequence VLCSQPVSI [P3], the “binding affinity” value in experiment [2] is given as “moderate”.

As for RLSNNVEEL [P2], the “binding affinity” value in experiment [2] is given as “higher binding affinity”.

For the sequence ALLVLCYSI [P7], the “killing effect of peptide-induced CTLs on HLA-A*0201 negative SKOV3 tumor cells” value in experiment [3] is “no killing effect; also recorded: did not exhibit any killing effect”. In addition, the “killing rate of peptide-induced CTLs on U87” value in experiment [4] turned out to be 31.42 ± 0.85%. Further, in experiment [5], the “killing rate of peptide-induced CTLs on OVCAR-3” value came out at 31.81 ± 9.82%. In experiment [1], the “IFN-γ content in culture medium (ELISA)” value is reported as “highest IFN-γ secretion” and the “capacity of induced CTLs” value is “stronger capacity to produce IFN-γ”. The “killing rate of P7-induced CTLs on T2 cells loaded with peptide P7” value in experiment [6] is recorded as 64.95 ± 6.09%. In experiment [2], the “binding affinity” value is “higher binding affinity; also recorded: highest binding affinity”. The “number of IFN-γ-positive cells (ELISPOT)” value in experiment [7] is on record as “significant statistical difference”. The “killing effect of P7-induced CTLs on T2 cells without loaded peptide P7” value in experiment [8] was “did not exhibit any significant killing effect; also recorded: no killing effect”.
